ChEMBL document CHEMBL1145837, “Design and synthesis of 4,6-di-tert-butyl-2,3-dihydro-5-benzofuranols as a novel series of antiatherogenic antioxidants” (J Med Chem, 2003)

How the values were obtained:
Oryctolagus cuniculus [1] = species on record: Oryctolagus cuniculus; test: Inhibition of LDL oxidation induced by cupric ions (CuSO4) at 1 uM expressed as % control.; assay type: functional
How it was run: (§1)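 Rabbit LDL (d 1.019–1.063 g/mL, sequential ultracentrifugation) at 200 μg/mL with compound at stated concentration, oxidized by soybean lipoxygenase type-IS or CuSO4 at 37 °C for 24 h in CO2 incubator. Read-out: TBARS and LDL fluorescence by gel permeation chromatography (0.1 M NaCl, 0.05 M Tris pH 7.4); expressed as % of control; duplicate or more.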

Oryctolagus cuniculus [2] = species on record: Oryctolagus cuniculus; test: Inhibition of LDL oxidation induced by cupric ions (CuSO4) at 10 uM expressed as % control.; assay type: functional; how it was run: as §1
[3] = target: T1, Seed linoleate 13S-lipoxygenase-1 (Glycine max) (UniProt P08170); test: Inhibition of LDL oxidation induced by soybean lipoxygenase (SLO) at 0.5 uM expressed as % control.; assay type: functional; how it was run: as §1
T1 sequence (whole entry): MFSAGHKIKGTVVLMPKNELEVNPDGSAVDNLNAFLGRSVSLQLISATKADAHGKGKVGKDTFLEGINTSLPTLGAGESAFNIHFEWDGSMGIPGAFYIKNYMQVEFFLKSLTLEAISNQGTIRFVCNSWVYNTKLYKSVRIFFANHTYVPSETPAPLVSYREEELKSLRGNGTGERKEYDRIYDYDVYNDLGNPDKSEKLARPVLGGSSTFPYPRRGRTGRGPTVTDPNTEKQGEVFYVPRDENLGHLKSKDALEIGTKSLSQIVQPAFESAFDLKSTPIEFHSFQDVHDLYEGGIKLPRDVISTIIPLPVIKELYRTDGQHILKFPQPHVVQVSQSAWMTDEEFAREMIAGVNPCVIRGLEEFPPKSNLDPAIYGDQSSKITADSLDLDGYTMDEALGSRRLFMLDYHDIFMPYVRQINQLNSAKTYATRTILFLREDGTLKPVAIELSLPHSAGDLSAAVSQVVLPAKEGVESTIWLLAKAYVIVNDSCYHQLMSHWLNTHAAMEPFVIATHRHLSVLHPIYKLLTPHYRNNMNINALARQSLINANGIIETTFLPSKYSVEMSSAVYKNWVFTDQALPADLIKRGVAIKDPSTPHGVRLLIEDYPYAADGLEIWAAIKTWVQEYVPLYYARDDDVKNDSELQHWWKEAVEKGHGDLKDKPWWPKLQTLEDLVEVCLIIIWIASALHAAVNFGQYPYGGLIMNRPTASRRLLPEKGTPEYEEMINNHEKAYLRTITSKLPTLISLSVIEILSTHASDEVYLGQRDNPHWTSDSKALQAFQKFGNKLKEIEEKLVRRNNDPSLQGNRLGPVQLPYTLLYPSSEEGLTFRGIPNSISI

[4] = target: T1, Seed linoleate 13S-lipoxygenase-1 (Glycine max); test: Inhibition of LDL oxidation induced by soybean lipoxygenase (SLO) at 5 uM expressed as % control.; assay type: functional; how it was run: as §1
[5] = Inhibition of MCLA chemiluminescence generated by autoxidation of linoleic acid
How it was run: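 Linoleic acid peroxyl radicals from autoxidation of 1 mM linoleic acid in 1-butanol with 10 μM MCLA, 10 min at 37 °C under air; quenching measured as change in MCLA chemiluminescence after compound addition; IC50 derived; duplicate or more.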

Oryctolagus cuniculus [6] = test: Distribution of compound into VLDL lipoprotein fraction of WHHL Rabbit's plasma after oral administration; assay type: ADME, organism-based; conditions: in vivo
How it was run: (§2)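 WHHL rabbits given test compound orally (250 mg/kg) once daily for 9 days; at 24 h after final dose plasma lipoproteins isolated by Havel procedure, EtOAc-extracted, compound content per mg lipoprotein measured by reverse-phase HPLC. Mean ± range, n = 2.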

Oryctolagus cuniculus [7] = test: Distribution of compound into LDL lipoprotein fraction of WHHL Rabbit's plasma after oral administration; assay type: ADME, organism-based; conditions: in vivo; how it was run: as §2
Oryctolagus cuniculus [8] = test: Distribution of compound into HDL lipoprotein fraction of WHHL Rabbit's plasma after oral administration; ND means not detected; assay type: ADME, organism-based; conditions: in vivo; how it was run: as §2
Oryctolagus cuniculus [9] = test: Distribution of compound into HDL lipoprotein fraction of WHHL Rabbit's plasma after oral administration; assay type: ADME, organism-based; conditions: in vivo; how it was run: as §2

| SMILES | LDL oxidation remaining, % of control [3] [%] | LDL oxidation remaining, % of control [4] [%] | VLDL (Oryctolagus cuniculus [6]) [µg/mg] | LDL (Oryctolagus cuniculus [7]) [µg/mg] | HDL (Oryctolagus cuniculus [8]) | HDL (Oryctolagus cuniculus [9]) [µg/mg] | LDL oxidation remaining, % of control (Oryctolagus cuniculus [1]) [%] | LDL oxidation remaining, % of control (Oryctolagus cuniculus [2]) [%] | IC50 [5] [µM] |
| --- | --- | --- | --- | --- | --- | --- | --- | --- | --- |
| CC(C)(C)c1cc2c(c(C(C)(C)C)c1O)CC1(CCCCCCC1)O2 | 97.2 | 9 | – | – | – | – | 92 | 22 | 9.4 |
| CC(C)(C)c1cc2c(c(C(C)(C)C)c1O)CC(C(C)(C)C)O2 (stereo unspecified) | 99 | 1.8 | 27.69 | 5.08 | Not detected | – | 74 | 11 | 8.4 |
| CC(C)(C)c1cc2c(c(C(C)(C)C)c1O)CC1(CCCCC1)O2 | 34.1 | 0 | – | – | – | – | 77 | 16 | 9.3 |
| CC(C)(C)c1cc2c(c(C(C)(C)C)c1O)CC1(CCOCC1)O2 | 71.8 | 4.7 | – | – | – | – | 87 | 22 | 8.2 |
| CC(C)(C)c1cc2c(c(C(C)(C)C)c1O)CCO2 | 36 | 6.9 | – | – | – | – | 53 | 11 | 7.2 |
| CC(C)(C)c1cc2c(c(C(C)(C)C)c1O)CC1(CCCC1)O2 | 46.2 | 0.4 | – | – | – | – | 85 | 12 | 6.6 |
| CC(C)(C)c1cc2c(c(C(C)(C)C)c1O)CC1(CCCCCC1)O2 | 93.4 | 2.3 | – | – | – | – | 91 | 9 | 7.9 |
| CC(C)(C)c1cc2c(c(C(C)(C)C)c1O)CC(Cc1ccccc1)(Cc1ccccc1)O2 | 63.5 | 3.6 | – | – | – | – | 93 | 11 | 10.6 |
| CC1(C)Cc2c(cc(C(C)(C)C)c(O)c2C(C)(C)C)O1 | 39.8 | 1.8 | – | – | – | – | 56 | 10 | 6.7 |
| CC(C)(Sc1cc(C(C)(C)C)c(O)c(C(C)(C)C)c1)Sc1cc(C(C)(C)C)c(O)c(C(C)(C)C)c1 [PROBUCOL] | 73.9 | 14 | 5.48 | 2.57 | – | 0.44 | 87 | 28 | 165 |

Second part, led by results:

| LDL oxidation remaining, % of control [3] [%] | LDL oxidation remaining, % of control [4] [%] | VLDL (Oryctolagus cuniculus [6]) [µg/mg] | LDL (Oryctolagus cuniculus [7]) [µg/mg] | HDL (Oryctolagus cuniculus [8]) | HDL (Oryctolagus cuniculus [9]) [µg/mg] | SMILES | LDL oxidation remaining, % of control (Oryctolagus cuniculus [1]) [%] | LDL oxidation remaining, % of control (Oryctolagus cuniculus [2]) [%] | IC50 [5] [µM] |
| --- | --- | --- | --- | --- | --- | --- | --- | --- | --- |
| 75.5 | 2.7 | – | – | – | – | CCCCCCC1(CCCCCC)Cc2c(cc(C(C)(C)C)c(O)c2C(C)(C)C)O1 | 86 | 23 | – |
| 33.3 | 0 | – | – | – | – | CCCC1(CCC)Cc2c(cc(C(C)(C)C)c(O)c2C(C)(C)C)O1 | 87 | 13 | 4 |
| 60.9 | 4.6 | 119.25 | 28.6 | – | 2.98 | CCCCCC1(CCCCC)Cc2c(cc(C(C)(C)C)c(O)c2C(C)(C)C)O1 [BO-653] | 96 | 42 | 4.6 |
| 91.5 | 7.1 | 25.64 | 9.34 | Not detected | – | CC(C)CCC1(CCC(C)C)Cc2c(cc(C(C)(C)C)c(O)c2C(C)(C)C)O1 | 78 | 23 | 5.7 |
| 88.4 | 18.5 | – | – | – | – | CCCCCCCC1(CCCCCCC)Cc2c(cc(C(C)(C)C)c(O)c2C(C)(C)C)O1 | 89 | 83 | – |
| 51.5 | 0.5 | 57.07 | 11.04 | – | 3.22 | CCCCC1(CCCC)Cc2c(cc(C(C)(C)C)c(O)c2C(C)(C)C)O1 | 82 | 12 | 7.9 |
| 89.8 | 11.3 | 1.16 | 0.36 | Not detected | – | CCCCCCCCC1(CCCCCCCC)Cc2c(cc(C(C)(C)C)c(O)c2C(C)(C)C)O1 | 85 | 72 | 5.6 |
| 9.4 | 1.3 | – | – | – | – | CCC1(CC)Cc2c(cc(C(C)(C)C)c(O)c2C(C)(C)C)O1 | 77 | 10 | 4.3 |
